Assay results from ChEMBL document CHEMBL2046427, “Nonhematotoxic naphthalene diimide modified by polyamine: synthesis and biological evaluation” (J Med Chem, 2012).
pIC50: −log10 of the molar value. Calls of active or inactive are those of the source. The calls are words filed in the database; no cut-off is given here.

Columns and labels:
Mus musculus [1] = test: Toxicity in mouse H22 cells bearing Kunming mouse assessed as decrease in white blood cells number at 0.2 mg/kg, iv administered for 7 days measured on day 8 relative to vehicle treated control; type: organism-based; design: dose 0.2 mg/kg, route intravenous; conditions: in vivo, 168 h
Method in brief: (§1)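 Tumour-bearing Kunming mice (10/group) dosed iv daily for 7 days, then killed on day 8. Blood and bone marrow counted on a Coulter counter for platelets, RBC, WBC and marrow cells. Spleen and thymus weighed; organ index (%) = (organ weight/body weight) × 100. Mean ± SD; Student's t test or ANOVA with q test versus saline.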

HepG2 [2] = test: Cytotoxicity against human HepG2 cells assessed as decrease in mitochondrial membrane potential after 48 hrs by fluorescence-based high-content screening assay; type: functional, cell-based
Method in brief: (§2)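 HepG2 seeded 5 × 10³/well; after 12 h treated at 1, 5, 10, 15 and 30 μM for 48 h. Multiparameter cytotoxicity kit staining imaged by high-content screening: Hoechst 33342 for nuclear morphology, permeability dye (green nuclei) for membrane integrity, mitochondrial potential dye, and a weak-base dye for lysosomal mass/pH.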

HepG2 [3] = test: Induction of apoptosis in human HepG2 cells assessed as caspase 3 activation at 10 uM after 48 hrs by indirect immunofluorescence method; type: functional, cell-based
Method in brief: (§3)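 HepG2 in 24-well plates treated at 10 μM for 48 h, harvested and stained with annexin V–FITC/propidium iodide kit or cleaved caspase 3 indirect immunofluorescence. Imaging by high-content screening with target-activation analysis; comparison against control.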

H22 [4] = test: Antitumor activity against mouse H22 cells xenografted in Kunming mouse assessed as median survival time at 0.2 […], iv administered 24 hrs post-tumor injection for 7 days (reference value: 12.7 +/- 2.5 days); type: functional
Method in brief: (§4)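 Kunming mice bearing H22 cells; iv (caudal vein) dosing or physiologic saline control started 24 h after inoculation and given for 7 consecutive days. Median survival time recorded per group; activity judged as increase in lifespan versus saline control.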

Mus musculus [5] = test: Toxicity in mouse H22 cells bearing Kunming mouse assessed pathological changes in brain at 0.2 mg/kg, iv administered for 7 days measured on day 8 by hematoxylin and eosin staining relative to vehicle treated control; type: organism-based; design: dose 0.2 mg/kg, route intravenous; conditions: in vivo, 168 h
H22 [6] = test: Antimetastatic activity against mouse H22 cells xenografted in Kunming mouse assessed as decrease in lung metastasis focuses at 0.2 mg/kg, iv administered on day 11 post-tumor injection for 7 days measured on day 18 relative to vehicle treated control; type: functional, organism-based; design: dose 0.2 mg/kg
Mus musculus [7] = test: Toxicity in mouse H22 cells bearing Kunming mouse assessed pathological changes in spleen at 0.2 mg/kg, iv administered for 7 days measured on day 8 by hematoxylin and eosin staining relative to vehicle treated control; type: organism-based; design: dose 0.2 mg/kg, route intravenous; conditions: in vivo, 168 h
HepG2 [8] = test: Cytotoxicity in human HepG2 cells assessed as gain in lysosomal mass/pH at 10 uM after 48 hrs by fluorescence-based high-content screening assay; type: functional, cell-based
HepG2 [9] = test: Cytotoxicity in human HepG2 cells assessed as decrease in mitochondrial membrane potential at 10 uM after 48 hrs by fluorescence-based high-content screening assay; type: functional, cell-based
MDA-MB-231 = test: Cytotoxicity against human MDA-MB-231 cells after 48 hrs by MTT assay; type: functional, cell-based; conditions: MDA-MB-231, 48 h
Method in brief: (§5)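 MTT conversion assay at 37 °C, 5% CO₂. […] Inhibition relative to untreated cells as 100%; IC50 by linear regression, mean of three independent experiments.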

Mus musculus [10] = test: Toxicity in mouse H22 cells bearing Kunming mouse assessed pathological changes in kidney at 0.2 mg/kg, iv administered for 7 days measured on day 8 by hematoxylin and eosin staining relative to vehicle treated control; type: organism-based; design: dose 0.2 mg/kg, route intravenous; conditions: in vivo, 168 h
Mus musculus [11] = test: Toxicity in mouse H22 cells bearing Kunming mouse assessed as decrease in platelet number at 0.2 mg/kg, iv administered for 7 days measured on day 8 relative to vehicle treated control; type: organism-based; design: dose 0.2 mg/kg, route intravenous; conditions: in vivo, 168 h; method in brief: as §1
H22 [12] = test: Antitumor activity against mouse H22 cells xenografted in Kunming mouse assessed as tumor growth inhibition at 0.2 mg/kg, iv administered on day 8 post-tumor injection for 7 days measured on day 16 relative to vehicle treated control; type: functional; conditions: read-out: GI
Method in brief: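 Male Kunming mice, 5 weeks, 18−22 g, injected sc with 2 × 10⁶ H22 cells. From day 8, randomized groups got caudal vein injection (0.2 or 5 mg/kg, or physiologic saline) for 7 consecutive days. On day 16 tumours excised and weighed; inhibitory rate (%) = [(A − B)/A] × 100 using mean tumour weights of control (A) and treated (B). Tumours formalin-fixed, H&E-stained.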

H22 [13] = test: Antimetastatic activity against mouse H22 cells xenografted in Kunming mouse assessed as tumor weight at 0.2 mg/kg, iv administered on day 11 post-tumor injection for 7 days measured on day 18 (reference value: 0.34 +/- 0.15 g); type: functional
Mus musculus [14] = test: Toxicity in mouse H22 cells bearing Kunming mouse assessed pathological changes in liver at 0.2 mg/kg, iv administered for 7 days measured on day 8 by hematoxylin and eosin staining relative to vehicle treated control; type: organism-based; design: dose 0.2 mg/kg, route intravenous; conditions: in vivo, 168 h
HepG2 [15] = test: Cytotoxicity in human HepG2 cells assessed as mitochondrial membrane damage at 10 uM after 48 hrs by fluorescence-based high-content screening assay; type: functional, cell-based
H22 [16] = test: Antitumor activity against mouse H22 cells xenografted in Kunming mouse assessed as decrease in cell survival at 0.2 mg/kg, iv administered on day 8 post-tumor injection for 7 days measured on day 16 by hematoxylin and eosin staining relative to vehicle treated control; type: functional, organism-based; design: dose 0.2 mg/kg
Mus musculus [17] = test: Toxicity in mouse H22 cells bearing Kunming mouse assessed as decrease in red blood cells number at 0.2 mg/kg, iv administered for 7 days measured on day 8 relative to vehicle treated control; type: organism-based; design: dose 0.2 mg/kg, route intravenous; conditions: in vivo, 168 h; method in brief: as §1
HepG2 [18] = test: Cytotoxicity against human HepG2 cells after 48 hrs by MTT assay; type: functional, cell-based; conditions: HepG2, 48 h; method in brief: as §5
HepG2 [19] = test: Cytotoxicity against human HepG2 cells assessed as cell nuclear shrinkage after 48 hrs by Hoechst 33342-based fluorescence-based high-content screening assay; type: functional; method in brief: as §2
Mus musculus [20] = test: Toxicity in mouse H22 cells bearing Kunming mouse assessed pathological changes in heart at 0.2 mg/kg, iv administered for 7 days measured on day 8 by hematoxylin and eosin staining relative to vehicle treated control; type: organism-based; design: dose 0.2 mg/kg, route intravenous; conditions: in vivo, 168 h
H22 [21] = test: Antimetastatic activity against mouse H22 cells xenografted in Kunming mouse assessed as decrease in lung tumor burden at 0.2 mg/kg, iv administered on day 11 post-tumor injection for 7 days measured on day 18 relative to vehicle treated control; type: functional, organism-based; design: dose 0.2 mg/kg
HepG2 [22] = test: Induction of apoptosis in human HepG2 cells assessed as reactive oxygen species generation at 10 uM after 48 hrs by […]-based staining; type: functional, cell-based
Method in brief: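 HepG2 given 10 μM for 48 h; intracellular ROS by DCFH-DA staining imaged by high-content screening, compared with untreated control.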

HepG2 [23] = test: Cytotoxicity in human HepG2 cells assessed as loss of cell membrane integrity at 10 uM after 48 hrs by fluorescence-based high-content screening assay; type: functional
H22 [24] = test: Antitumor activity against mouse H22 cells xenografted in Kunming mouse assessed as median survival time at 0.2 […], iv administered 24 hrs post-tumor injection for 7 days relative to vehicle treated control; type: functional; method in brief: as §4
Mus musculus [25] = test: Toxicity in mouse H22 cells bearing Kunming mouse assessed as change in thymus index number at 0.2 mg/kg, iv administered for 7 days measured on day 8 relative to vehicle treated control; type: organism-based; design: dose 0.2 mg/kg, route intravenous; conditions: in vivo, 168 h; method in brief: as §1
HepG2 [26] = test: Induction of apoptosis in human HepG2 cells assessed as phosphatidylserine externalisation at 10 uM after 48 hrs by annexinV/FITC-based high-content screening assay; type: functional, cell-based; method in brief: as §3
HCT-116 = test: Cytotoxicity against human HCT116 cells after 48 hrs by MTT assay; type: functional, cell-based; conditions: HCT-116, 48 h; method in brief: as §5
Mus musculus [27] = test: Toxicity in mouse H22 cells bearing Kunming mouse assessed pathological changes in lung at 0.2 mg/kg, iv administered for 7 days measured on day 8 by hematoxylin and eosin staining relative to vehicle treated control; type: organism-based; design: dose 0.2 mg/kg, route intravenous; conditions: in vivo, 168 h
HepG2 [28] = test: Cytotoxicity against human HepG2 cells assessed as acruement in lysosomal mass/pH after 48 hrs by fluorescence-based high-content screening assay; type: functional, cell-based; method in brief: as §2
Mus musculus [29] = test: Toxicity in mouse H22 cells bearing Kunming mouse assessed as change in spleen index number at 0.2 mg/kg, iv administered for 7 days measured on day 8 relative to vehicle treated control; type: organism-based; design: dose 0.2 mg/kg, route intravenous; conditions: in vivo, 168 h; method in brief: as §1
HepG2 [30] = test: Cytotoxicity against human HepG2 cells assessed as mitochondrial permeability augmentation after 48 hrs by fluorescence-based high-content screening assay; type: functional, cell-based; method in brief: as §2
Mus musculus [31] = test: Hematotoxicity in mouse H22 cells bearing Kunming mouse assessed as decrease in bone marrow cell numbers at 0.2 mg/kg, iv administered for 7 days measured on day 8 relative to vehicle treated control; type: organism-based; design: dose 0.2 mg/kg, route intravenous; conditions: in vivo, 168 h; method in brief: as §1
Mus musculus [32] = test: Toxicity in mouse H22 cells bearing Kunming mouse assessed as weight loss at 0.2 mg/kg, iv administered for 7 days measured on day 8 relative to vehicle treated control; type: organism-based; design: dose 0.2 mg/kg, route intravenous; conditions: in vivo, 168 h
Method in brief: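 Body weight tracked during 7 consecutive days of daily iv dosing in tumour-bearing Kunming mice, with saline controls; animals killed on day 8.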

`Cl.NCCCNCCCCNCCCN1C(=O)c2ccc3c4c(ccc(c24)C1=O)C(=O)N(CCCNCCCCNCCCN)C3=O` was tested, and the Activity (Mus musculus [1]) was “Non-toxic”, the Activity (HepG2 [2]) was “Dose-dependent effect” and the Activity (HepG2 [3]) was “Active”. The MST (H22 [4]) was 29.8 days, the Activity (Mus musculus [5]) was “Non-toxic” and the Activity (H22 [6]) was “Active”. For the same compound, the Activity (Mus musculus [7]) was “Non-toxic”, the Activity (HepG2 [8]) was “Active” and the Activity (HepG2 [9]) was “Active”. The pIC50 (MDA-MB-231) was 6.35, the Activity (Mus musculus [10]) was “Non-toxic” and the Activity (Mus musculus [11]) was “Non-toxic”. For the same compound, the inhibition in vivo at 0.2 mg/kg (H22 [12]) was 51.8%, the Activity (H22 [13]) was 0.17 g and the Activity (Mus musculus [14]) was “Non-toxic”. For the same compound, the Activity (HepG2 [15]) was “Active”, the Activity (H22 [16]) was “Active” and the Activity (Mus musculus [17]) was “Non-toxic”. The pIC50 (HepG2 [18]) was 5.91, the Activity (HepG2 [19]) was “Dose-dependent effect” and the Activity (Mus musculus [20]) was “Non-toxic”. For the same compound, the Activity (H22 [21]) was “Active”, the Activity (HepG2 [22]) was “Active” and the Activity (HepG2 [23]) was “Active”. The Ratio (H22 [24]) was 2.3, the Activity (Mus musculus [25]) was “Non-toxic” and the Activity (HepG2 [26]) was “Active”. The pIC50 (HCT-116) was 6.89, the Activity (Mus musculus [27]) was “Non-toxic” and the Activity (HepG2 [28]) was “Dose-dependent effect”. The Activity (Mus musculus [29]) was “Non-toxic”, the Activity (HepG2 [30]) was “Dose-dependent effect” and the Activity (Mus musculus [31]) was “Non-toxic”. For the same compound, the Activity (Mus musculus [32]) was “Non-toxic”.
